# Screening results: PubChem, several laboratories
# A selection: hits, their analogues and other compounds. The true share with any hit is near 2.5%.
# NR2E3 ag-1: NR2E3 (human) agonism. Q9Y5X4. GST-NR2E3/biotin-RetCOR TR-FRET, 1536-well. inhibition of corepressor binding, % at 4.78 µM. hit rate 0.12% among 320,000. AID 2300;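 active means percent inhibition above the cutoff of mean plus 3 SD of all tested compounds, set per screening campaign, cut at about 20% in these data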;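 further: 0% = DMSO wells and 100% = biotin wells as full block of FRET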
# Target sequence (Q9Y5X4 whole entry, looked up): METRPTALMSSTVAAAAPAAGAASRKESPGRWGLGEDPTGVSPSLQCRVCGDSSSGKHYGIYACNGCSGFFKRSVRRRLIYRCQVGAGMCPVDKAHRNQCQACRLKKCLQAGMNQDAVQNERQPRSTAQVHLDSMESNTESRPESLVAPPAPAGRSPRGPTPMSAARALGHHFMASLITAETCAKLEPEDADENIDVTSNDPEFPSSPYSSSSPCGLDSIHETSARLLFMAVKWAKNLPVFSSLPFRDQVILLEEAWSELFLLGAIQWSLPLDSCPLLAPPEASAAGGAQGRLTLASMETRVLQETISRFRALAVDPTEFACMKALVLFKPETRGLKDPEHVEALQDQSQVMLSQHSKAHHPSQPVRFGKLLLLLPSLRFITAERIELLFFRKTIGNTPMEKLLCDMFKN
#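 System: GST-NR2E3 and biotin-RetCOR proteins; probe or stimulus: 7 nM biotin-RetCOR; doses: compound at 4.8 µM, single dose; schedule: Compound–protein incubation for 5 h at 4 °C; detection: time-resolved FRET; read-out: percent inhibition; controls: biotin wells as high control, 0.6% DMSO wells as low control; format: 1536-well plates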
# MsrA act: activators of bovine methionine sulfoxide reductase A. AID 602163. activation, % at 10.6 µM. hit rate 0.3% among 360,000. purified bovine MsrA, absorbance read-out; in the data active means activation above about 7.5%;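 further: 0% = vehicle and 100% = reference activator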
# MsrA inhibitor: bovine MsrA inhibition; purified bovine MsrA, absorbance read-out; inhibition, % at 15.5 µM; hit rate 0.75% among 360,000; AID 651718; in the data active means inhibition above about 4.5%;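 further: 0% = vehicle wells with enzyme and 100% = reference inhibitor wells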
# NR2E3 ag-2: agonists of human NR2E3 nuclear receptor. inhibition of corepressor binding, % at 3.98 µM. CHO-S Gal4-NCOR/VP16-NR2E3 two-hybrid, luciferase. hit rate 0.35% among 360,000;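 active means inhibition above the mean of all tested compounds plus 3 SD, cut at about 70% in these data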;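 further: 0% = DMSO with NR2E3 transfected cells and 100% = cells lacking NR2E3 construct; higher means lower luciferase signal from less NR2E3 corepressor binding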
# GalR3 antag: human GalR3 antagonism; HEK293 GalR3-CNG cAMP membrane potential fluorescence; galR3 body fused to GalR1 C-terminus; inhibition, % at 3 µM; hit rate 0.44% among 360,000; AID 651719;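 active means inhibition above the screen-wide average plus 3 SD, cut at about 13% in these data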;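 further: forskolin and galanin both at EC90 stimulate the cells; cAMP rise reported by CNG channel membrane potential dye signal; 0% = forskolin plus galanin with DMSO and 100% = forskolin alone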
# NadD inh: NadD (S. aureus) enzyme inhibition; purified NadD enzyme, colorimetric absorbance read-out; inhibition, % at 20 µM; hit rate 0.78% among 360,000; AID 602399; in the data active means inhibition above about 26%
# NadD inh conf: NadD (S. aureus) inhibition, single concentration confirmation. shares compounds with NadD inh. purified S. aureus NadD, colorimetric enzyme assay. inhibition, % at 20 µM. hit rate 13% among 2,000; in the data active means inhibition mostly above about 42%, no sharp cut-off; inactive means mostly below about 42%
# Starred values were filed as active, the others as inactive; nt = no result shown.
SMILES,NR2E3 ag-1,MsrA act,MsrA inhibitor,NR2E3 ag-2,GalR3 antag,NadD inh,NadD inh conf
COc1ccc(Cl)cc1NC(=O)CN(C)C(=O)CCCNC(=O)c1ccc(Cl)cc1,-3,-5,0,11,-3,-1,nt
CN1CCN(c2ccc([N+](=O)[O-])cc2C(=O)c2ccc(Cl)cc2)CC1,5,-1,-1,-60,-5,2,nt
O=C(COC(=O)c1c2c(nc3ccccc13)/C(=C\c1ccco1)CC2)NC1CCCC1,nt,1,1,-31,-6,64*,51*
Cc1c(N=C2N=C(NC(=O)c3cccs3)c3ccccc32)c(=O)n(-c2ccccc2)n1C,1,1,1,0,-7,31*,12
C=CC#CC[N+]1(CC#Cc2ccccc2)CCOCC1,nt,-2,0,27,-2,44*,47
O=C(NC(=S)Nc1cccc2ncccc12)c1ccco1,3,-3,-1,-38,-5,2,nt
COc1ccc(C2(SCC(N)C(=O)O)c3ccccc3-c3ccccc32)cc1 (stereo unspecified),nt,0,0,-5,-1,36*,30
Cc1cc(C(=O)COC(=O)C2COc3ccccc3O2)c(C)n1CC1CCCO1 (stereo unspecified),-2,-3,0,-13,2,-2,nt
FC(F)(F)c1ccc(CN2C[C@@H]3C(c4ccc(C(F)(F)F)cc4)C4(c5cccnc5)CC3(C4)[C@H]2c2ccccc2)cc1 (stereo partly specified),-1,-4,0,8,-5,38*,22
CCCn1c(O)c(N=NC(=O)CNC(=O)c2cccnc2)c2ccccc21,0,1,2,4,-11,2,nt
O=C(N/N=C/c1ccncc1)c1cnccn1,5,-4,1,-32,-2,0,nt
COc1ccccc1NC(=O)c1c(Nc2ccccc2F)sc(C(=O)Nc2cccc(Cl)c2)c1N,0,-6,2,-35,-6,43*,41
